Assay results taken from ChEMBL document CHEMBL4177578, “Synthesis, pharmacological activities and molecular docking studies of pyrazolyltriazoles as anti-bacterial and anti-inflammatory agents” (Bioorg Med Chem, 2017).
≈ marks a conversion by molar mass, not a printed value. Calls of active or inactive are those of the source. The calls are words filed in the database; no cut-off is given here.

system: not listed separately; assay: Anti-inflammatory activity using bovine serum albumin and egg albumin proteins incubated at 37 degC for 20 mins and then heated to 95 degC for 20 mins by UV-visible Spectrophotometry based protein denaturation method; format: functional; details: not given
How it was run: (§1)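 Albumin (bovine serum or egg) at 1% in 50 mM sodium phosphate buffer pH 6.4. Mixture is 0.1 ml test sample (1 mg/ml) plus 0.2 ml albumin, made to 5 ml with buffer. Held 37 °C for 20 min, then 95 °C for 20 min. Cooled to room temperature, turbidity read at 660 nm. % inhibition = (Abs control − Abs sample)/Abs control × 100. Triplicate, averaged.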

Row | Structure (SMILES) | IC50
1 | Cc1ccc(-n2cc(CO)c(-c3ccccc3)n2)cc1 | 73.42 µg/mL (≈ 278 µM)
2 | OCc1cn(-c2ccccc2)nc1-c1ccc(Cl)cc1 | 59.79 µg/mL (≈ 210 µM)
3 | Cc1ccc(-c2nn(-c3ccccc3)cc2CO)cc1 | 61.05 µg/mL (≈ 231 µM)
4 | COc1ccc(-c2nn(-c3ccccc3)cc2Cn2cc(-c3ccccc3)nn2)cc1 | Not Active
5 | COC(=O)c1nnn(Cc2cn(-c3ccc(Cl)cc3)nc2-c2ccccc2)c1C(=O)OC | Not Active
6 | OCc1cn(-c2ccccc2)nc1-c1ccc(Cl)cc1Cl | 62.37 µg/mL (≈ 195 µM)
7 | OCc1cn(-c2ccccc2)nc1-c1ccccc1 | 56.86 µg/mL (≈ 227 µM)
8 | CCOC(=O)c1nnn(Cc2cn(-c3ccc(Cl)cc3)nc2-c2ccccc2)c1C(=O)OCC | Not Active

system: Salmonella paratyphi; assay: Antimicrobial activity against Salmonella paratyphi at 1 mg/ml incubated for 20 to 30 mins followed by incubation for 24 hrs at 37 degC by agar plate method; format: functional; details: Salmonella enterica subsp. enterica serovar Paratyphi A
How it was run: (§2)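 Agar well diffusion on nutrient agar. Plates swabbed with 60 µL inoculum, 8 mm wells loaded with 100 µL sample at 1.0 mg/mL, streptomycin standard and control in separate wells. Plates held 20–30 min at 4 °C for diffusion, then 24 h at 37 °C. Zone diameter read in mm; triplicate.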

Row | Structure (SMILES) | diameter of the inhibition zone (DIZ)
9 | COc1ccc(-c2nn(-c3ccccc3)cc2Cn2cc(-c3ccccc3)nn2)cc1 | inactive
10 | COC(=O)c1nnn(Cc2cn(-c3ccc(Cl)cc3)nc2-c2ccccc2)c1C(=O)OC | inactive
11 | CCOC(=O)c1nnn(Cc2cn(-c3ccc(Cl)cc3)nc2-c2ccccc2)c1C(=O)OCC | inactive

same assay, conditions: Salmonella enterica; read-out: DIZ

Row | Structure (SMILES) | zone of inhibition at 1000 µg/mL [mm]
12 | Cc1ccc(-n2cc(CO)c(-c3ccccc3)n2)cc1 | 12.5
13 | OCc1cn(-c2ccccc2)nc1-c1ccc(Cl)cc1 | 12
14 | Cc1ccc(-c2nn(-c3ccccc3)cc2CO)cc1 | 14
15 | OCc1cn(-c2ccccc2)nc1-c1ccc(Cl)cc1Cl | 11.5
16 | OCc1cn(-c2ccccc2)nc1-c1ccccc1 | 14

system: Staphylococcus aureus; assay: Antimicrobial activity against Staphylococcus aureus at 1 mg/ml incubated for 20 to 30 mins followed by incubation for 24 hrs at 37 degC by agar plate method; format: functional; details: not given
How it was run: (§3)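 Agar well diffusion on nutrient agar. Plates swabbed with 60 µL inoculum; 8 mm wells loaded with 100 µL of compound at 1.0 mg/mL. Held 20–30 min at 4 °C for diffusion, then 24 h at 37 °C. Inhibition zone diameter read in mm. Triplicate.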

Row | Structure (SMILES) | diameter of the inhibition zone (DIZ)
17 | COc1ccc(-c2nn(-c3ccccc3)cc2Cn2cc(-c3ccccc3)nn2)cc1 | inactive
18 | COC(=O)c1nnn(Cc2cn(-c3ccc(Cl)cc3)nc2-c2ccccc2)c1C(=O)OC | inactive
19 | CCOC(=O)c1nnn(Cc2cn(-c3ccc(Cl)cc3)nc2-c2ccccc2)c1C(=O)OCC | inactive

system: not listed separately; assay: Anti-inflammatory activity at 100 ug/ml using bovine serum albumin and egg albumin proteins incubated at 37 degC for 20 mins and then heated to 95 degC for 20 mins by UV-visible Spectrophotometry based protein denaturation method; format: functional; details: not given; how it was run: as §1

Row | Structure (SMILES) | inhibition
20 | Cc1ccc(-n2cc(CO)c(-c3ccccc3)n2)cc1 | 68.1%
21 | OCc1cn(-c2ccccc2)nc1-c1ccc(Cl)cc1 | 83.6%
22 | Cc1ccc(-c2nn(-c3ccccc3)cc2CO)cc1 | 81.9%
23 | COc1ccc(-c2nn(-c3ccccc3)cc2Cn2cc(-c3ccccc3)nn2)cc1 | inactive
24 | COC(=O)c1nnn(Cc2cn(-c3ccc(Cl)cc3)nc2-c2ccccc2)c1C(=O)OC | inactive
25 | OCc1cn(-c2ccccc2)nc1-c1ccc(Cl)cc1Cl | 80.2%
26 | OCc1cn(-c2ccccc2)nc1-c1ccccc1 | 87.9%
27 | CCOC(=O)c1nnn(Cc2cn(-c3ccc(Cl)cc3)nc2-c2ccccc2)c1C(=O)OCC | inactive

system: Salmonella paratyphi; assay: Antimicrobial activity against Salmonella paratyphi incubated for 12 to 16 hrs by tube dilution method; format: functional; details: Salmonella enterica subsp. enterica serovar Paratyphi A
How it was run: (§4)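 Broth tube dilution, two-fold serial dilutions from 500 to 1.9 µg/mL plus a drug-free control tube. Each tube inoculated with 1 mL culture at OD 0.2 (~McFarland standard), 37 °C for 12-16 h. Turbidity compared with the control tube. MIC is the lowest concentration giving complete growth inhibition.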

Row | Structure (SMILES) | MIC
28 | COc1ccc(-c2nn(-c3ccccc3)cc2Cn2cc(-c3ccccc3)nn2)cc1 | inactive
29 | COC(=O)c1nnn(Cc2cn(-c3ccc(Cl)cc3)nc2-c2ccccc2)c1C(=O)OC | inactive
30 | CCOC(=O)c1nnn(Cc2cn(-c3ccc(Cl)cc3)nc2-c2ccccc2)c1C(=O)OCC | inactive

system: not listed separately; assay: Anti-inflammatory activity at 50 ug/ml using bovine serum albumin and egg albumin proteins incubated at 37 degC for 20 mins and then heated to 95 degC for 20 mins by UV-visible Spectrophotometry based protein denaturation method; format: functional; details: not given; how it was run: as §1

Row | Structure (SMILES) | inhibition
31 | Cc1ccc(-n2cc(CO)c(-c3ccccc3)n2)cc1 | 40.5%
32 | OCc1cn(-c2ccccc2)nc1-c1ccc(Cl)cc1 | 67.2%
33 | Cc1ccc(-c2nn(-c3ccccc3)cc2CO)cc1 | 60.3%
34 | COc1ccc(-c2nn(-c3ccccc3)cc2Cn2cc(-c3ccccc3)nn2)cc1 | inactive
35 | COC(=O)c1nnn(Cc2cn(-c3ccc(Cl)cc3)nc2-c2ccccc2)c1C(=O)OC | inactive
36 | OCc1cn(-c2ccccc2)nc1-c1ccc(Cl)cc1Cl | 60.3%
37 | OCc1cn(-c2ccccc2)nc1-c1ccccc1 | 75.9%
38 | CCOC(=O)c1nnn(Cc2cn(-c3ccc(Cl)cc3)nc2-c2ccccc2)c1C(=O)OCC | inactive

system: Salmonella typhi; assay: Antimicrobial activity against Salmonella typhi incubated for 12 to 16 hrs followed by plating in nutrient agar by tube dilution method; format: functional; details: Salmonella enterica subsp. enterica serovar Typhi
How it was run: (§5)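 After 12-16 h at 37 °C in tube dilution (500 to 1.9 µg/mL; 1 mL inoculum at OD 0.2), the culture from each tube was plated on nutrient agar. MBC is the concentration at which cells are completely killed.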

Row | Structure (SMILES) | MBC
39 | COc1ccc(-c2nn(-c3ccccc3)cc2Cn2cc(-c3ccccc3)nn2)cc1 | inactive
40 | COC(=O)c1nnn(Cc2cn(-c3ccc(Cl)cc3)nc2-c2ccccc2)c1C(=O)OC | inactive
41 | CCOC(=O)c1nnn(Cc2cn(-c3ccc(Cl)cc3)nc2-c2ccccc2)c1C(=O)OCC | inactive

system: U-937; assay: Anti-inflammatory activity in human U937 cells assessed as inhibition of LPS-induced TNFalpha production at 10 uM pre-incubated for 1 hr before LPS stimulation for 24 hrs by ELISA method; format: functional; details: not given
How it was run: (§6)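 Human U937 cells grown in RPMI1640 with 10% FBS at 37 °C, 5% CO2. Differentiated with PMA 30 ng/ml for 24 h. Test compounds added for 1 h, then LPS 1 µg/ml for 24 h. TNF-α and IL-6 in supernatant measured by ELISA. Three independent experiments.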

Row | Structure (SMILES) | inhibition at 10 µM [%]
42 | OCc1cn(-c2ccccc2)nc1-c1ccc(Cl)cc1 | 3.32
43 | Cc1ccc(-c2nn(-c3ccccc3)cc2CO)cc1 | 0.74
44 | OCc1cn(-c2ccccc2)nc1-c1ccc(Cl)cc1Cl | 4.92
45 | OCc1cn(-c2ccccc2)nc1-c1ccccc1 | 1.44

system: Salmonella typhi; assay: Antimicrobial activity against Salmonella typhi incubated for 12 to 16 hrs by tube dilution method; format: functional; details: Salmonella enterica subsp. enterica serovar Typhi; how it was run: as §4

Row | Structure (SMILES) | MIC
46 | COc1ccc(-c2nn(-c3ccccc3)cc2Cn2cc(-c3ccccc3)nn2)cc1 | inactive
47 | COC(=O)c1nnn(Cc2cn(-c3ccc(Cl)cc3)nc2-c2ccccc2)c1C(=O)OC | inactive
48 | CCOC(=O)c1nnn(Cc2cn(-c3ccc(Cl)cc3)nc2-c2ccccc2)c1C(=O)OCC | inactive

system: Micrococcus luteus; assay: Antimicrobial activity against Micrococcus luteus incubated for 12 to 16 hrs followed by plating in nutrient agar by tube dilution method; format: functional; details: not given
How it was run: (§7)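 Tube dilution, serial from 500 to 1.9 µg/mL, plus drug-free control tube. Each tube inoculated with 1 mL culture at OD 0.2, incubated 37 °C for 12–16 h. MIC is the lowest concentration with no growth by turbidity. MBC is found by plating each tube on nutrient agar: the lowest concentration at which all cells are killed.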

Row | Structure (SMILES) | MBC
49 | COc1ccc(-c2nn(-c3ccccc3)cc2Cn2cc(-c3ccccc3)nn2)cc1 | inactive
50 | COC(=O)c1nnn(Cc2cn(-c3ccc(Cl)cc3)nc2-c2ccccc2)c1C(=O)OC | inactive
51 | CCOC(=O)c1nnn(Cc2cn(-c3ccc(Cl)cc3)nc2-c2ccccc2)c1C(=O)OCC | inactive

system: Salmonella typhi; assay: Antimicrobial activity against Salmonella typhi at 1 mg/ml incubated for 20 to 30 mins followed by incubation for 24 hrs at 37 degC by agar plate method; format: functional; details: Salmonella enterica subsp. enterica serovar Typhi; how it was run: as §2

Row | Structure (SMILES) | diameter of the inhibition zone (DIZ)
52 | COc1ccc(-c2nn(-c3ccccc3)cc2Cn2cc(-c3ccccc3)nn2)cc1 | inactive
53 | COC(=O)c1nnn(Cc2cn(-c3ccc(Cl)cc3)nc2-c2ccccc2)c1C(=O)OC | inactive
54 | CCOC(=O)c1nnn(Cc2cn(-c3ccc(Cl)cc3)nc2-c2ccccc2)c1C(=O)OCC | inactive

same assay, conditions: Salmonella enterica; read-out: DIZ

Row | Structure (SMILES) | zone of inhibition at 1000 µg/mL [mm]
55 | Cc1ccc(-n2cc(CO)c(-c3ccccc3)n2)cc1 | 17
56 | Cc1ccc(-c2nn(-c3ccccc3)cc2CO)cc1 | 19
57 | OCc1cn(-c2ccccc2)nc1-c1ccc(Cl)cc1Cl | 13.5
58 | OCc1cn(-c2ccccc2)nc1-c1ccccc1 | 11.5

system: U-937; assay: Anti-inflammatory activity in human U937 cells assessed as inhibition of LPS-induced IL6 production at 10 uM pre-incubated for 1 hr before LPS stimulation for 24 hrs by ELISA method; format: functional; details: not given; how it was run: as §6

Row | Structure (SMILES) | inhibition at 10 µM [%]
59 | Cc1ccc(-n2cc(CO)c(-c3ccccc3)n2)cc1 | 23.8
60 | OCc1cn(-c2ccccc2)nc1-c1ccc(Cl)cc1 | 24.1
61 | Cc1ccc(-c2nn(-c3ccccc3)cc2CO)cc1 | 20.9
62 | OCc1cn(-c2ccccc2)nc1-c1ccc(Cl)cc1Cl | 18.3
63 | OCc1cn(-c2ccccc2)nc1-c1ccccc1 | 19.6

system: Micrococcus luteus; assay: Antimicrobial activity against Micrococcus luteus at 1 mg/ml incubated for 20 to 30 mins followed by incubation for 24 hrs at 37 degC by agar plate method; format: functional; details: not given; how it was run: as §3

Row | Structure (SMILES) | diameter of the inhibition zone (DIZ)
64 | COc1ccc(-c2nn(-c3ccccc3)cc2Cn2cc(-c3ccccc3)nn2)cc1 | inactive
65 | COC(=O)c1nnn(Cc2cn(-c3ccc(Cl)cc3)nc2-c2ccccc2)c1C(=O)OC | inactive
66 | CCOC(=O)c1nnn(Cc2cn(-c3ccc(Cl)cc3)nc2-c2ccccc2)c1C(=O)OCC | inactive

same assay, conditions: read-out: DIZ

Row | Structure (SMILES) | zone of inhibition at 1000 µg/mL [mm]
67 | Cc1ccc(-c2nn(-c3ccccc3)cc2CO)cc1 | 16.5

system: Salmonella paratyphi; assay: Antimicrobial activity against Salmonella paratyphi incubated for 12 to 16 hrs followed by plating in nutrient agar by tube dilution method; format: functional; details: Salmonella enterica subsp. enterica serovar Paratyphi A; how it was run: as §5

Row | Structure (SMILES) | MBC
68 | COc1ccc(-c2nn(-c3ccccc3)cc2Cn2cc(-c3ccccc3)nn2)cc1 | inactive
69 | COC(=O)c1nnn(Cc2cn(-c3ccc(Cl)cc3)nc2-c2ccccc2)c1C(=O)OC | inactive
70 | CCOC(=O)c1nnn(Cc2cn(-c3ccc(Cl)cc3)nc2-c2ccccc2)c1C(=O)OCC | inactive

system: Micrococcus luteus; assay: Antimicrobial activity against Micrococcus luteus incubated for 12 to 16 hrs by tube dilution method; format: functional; details: not given; how it was run: as §7

Row | Structure (SMILES) | MIC
71 | COc1ccc(-c2nn(-c3ccccc3)cc2Cn2cc(-c3ccccc3)nn2)cc1 | inactive
72 | COC(=O)c1nnn(Cc2cn(-c3ccc(Cl)cc3)nc2-c2ccccc2)c1C(=O)OC | inactive
73 | CCOC(=O)c1nnn(Cc2cn(-c3ccc(Cl)cc3)nc2-c2ccccc2)c1C(=O)OCC | inactive
